For experiment [1], the system named is A2780. In words: Compound was tested for inhibitory activity against A2780 human ovarian carcinoma cell line; activity expressed in Mean IC50 values. The format is functional, cell-based. A digest of the protocol:
(§1)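 Cell survival in drug-treated cultures read by MTT assay. Compound stock solutions (0.5–1.2 mg/mL) were freshly prepared before use. Cells: ovarian carcinoma lines A2780, A2780cisR, CH1 and CH1cisR; normal murine keratinocytes Pam 212; Pam 212-ras, which are murine keratinocytes transformed with the v-H-ras oncogene and resistant to cis-DDP.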

Experiment [2] concerns CH1. Nature of the experiment: Compound was tested for inhibitory activity against CH1cisR human ovarian carcinoma cell line; activity expressed in Mean IC50 values. The format is functional, cell-based. A digest of the protocol: as §1
Experiment [3] deals with CH1. In words: Compound was tested for inhibitory activity against CH1 human ovarian carcinoma cell line; activity expressed in Mean IC50 values. Format: functional, cell-based. Put shortly: as §1
Experiment [4] in a line: Compound was tested for inhibitory activity against normal Pam 212 murine keratinocytes; activity expressed in Mean IC50 values. Format: functional, Mus musculus. Put shortly: as §1
Experiment [5] can be described thus: (§2) Compound was tested for inhibitory activity against transformed Pam 212-ras murine keratinocytes; activity expressed in Mean IC50 values. Format: functional, Mus musculus. Put shortly:
as §1

For experiment [6], the system named is A2780. In words: Compound was tested for inhibitory activity against A2780cisR human ovarian carcinoma cell line; activity expressed in Mean IC50 values. The format is functional, cell-based. Put shortly: as §1
The species named for the next experiment is Mus musculus. Described as §2. Format: functional, organism-based. A digest of the protocol: as §1

pIC50: −log10 of the molar value.

`O=C1c2cccc3cccc(c23)C(=O)N1CCNCCNCCN1C(=O)c2cccc3cccc(c23)C1=O`: the negative logarithm of the IC50 (pIC50) was less than 5.00 in the experiment with A2780 [1] (Homo sapiens, A2780); less than 4.00 in the experiment on CH1 [2] (Homo sapiens, CH1cisR); less than 5.00 with CH1 [3] (Homo sapiens, CH1); 3.85 in experiment [4]; 3.80 in experiment [5]; less than 4.00 in the experiment on A2780 [6] (Homo sapiens, A2780).
As to CISPLATIN, the negative-log IC50 (pIC50) in the experiment on CH1 [2] (ch1cisr) was 6.19; in the experiment filed under Mus musculus it was 3.78.
For “Platinum cyclobutane-1,1-dicarboxylic acid-bis-(naphthalimide) complex”, the pIC50 in the experiment with A2780 [1] (a2780) is 6.55; with CH1 [2] (ch1cisr), 6.22; in the experiment on CH1 [3] (ch1), 6.46; in experiment [4], 3.80; in experiment [5], 4.05; with A2780 [6] (a2780), 6.00.
